For 14 compounds, IC50 and Activity results are on record in ChEMBL document CHEMBL2169857, “Synthesis of a potent photoreactive acidic γ-secretase modulator for target identification in cells” (Bioorg Med Chem, 2012).

Holding throughout (format): cell-based
Assay [1] can be described thus: Modulation of gamma-secretase expressed in CHO cells co-expressing wild type APP and PS1 assessed as inhibition of amyloid beta-42 production sandwich ELISA. The essentials:
(§1)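 CHO cells stably overexpressing wild-type APP and PS1 incubated with compounds; Aβ42, Aβ40 and, for selected compounds, Aβ38 in cell-culture supernatants quantified by sandwich ELISA; IC50 derived for Aβ42.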
A general note: In an ELISA, binding on a coated surface is turned into a signal by an enzyme label.

Assay [2] deals with CHO. The assay can be described thus: Modulation of gamma-secretase expressed in CHO cells co-expressing wild type APP and PS1 assessed as increase of amyloid beta-38 production sandwich ELISA. The essentials: as §1
Assay [3] has as its target Presenilin-1 (Homo sapiens) (UniProt P49768). The assay can be described thus: Binding affinity to gamma-secretase catalytic subunit of PS1 expressed in N2a-APP cells at 0.2 uM followed by irradiated with UV light by Western blot analysis. The essentials: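 N2a-ANPP cells stably overexpressing APP and all four γ-secretase subunits treated live with 0.2 μM biotinylated photoprobe or DMSO vehicle, irradiated with 350 nm UV; membranes prepared, labeled proteins affinity-purified on streptavidin beads, resolved by SDS gel and Western blotted with antibodies to the four γ-secretase subunits or APP.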
For orientation: A western blot detects proteins with antibodies after separation by electrophoresis.

Activity calls are given as the source filed them. No cut-off for these calls is given here.

In general, IC50 refers to the midpoint of a concentration-inhibition curve.

`CC(C)C#CC(c1ccc(C2(C(F)(F)F)N=N2)cc1)N1CCC(CC(=O)O)CC1c1ccc(C(F)(F)F)cc1` (racemic): in assay [1], the IC50 amounted to 190 nM. Consider `CC(C)C#C[C@H](c1ccc(Cl)cc1)N1CC[C@@H](CC(=O)O)C[C@H]1c1ccc(C(F)(F)F)cc1`, for which the outcome in assay [2] was Active. For the same compound, the IC50 in assay [1] came out at 87 nM. As for `O=C(O)CC1CCN(C(C#CCCCCOC(=O)CCCC[C@@H]2SC[C@@H]3NC(=O)N[C@@H]32)c2ccc(C3(C(F)(F)F)N=N3)cc2)C(c2ccc(C(F)(F)F)cc2)C1` (mixture of isomers), the outcome in assay [3] was Active. Besides, in assay [1], the IC50 was determined as 500 nM.

With `O=C(O)CC1CCN(C(C#CCCCCNC(=O)CCCC[C@@H]2SC[C@@H]3NC(=O)N[C@@H]32)c2ccc(C3(C(F)(F)F)N=N3)cc2)C(c2ccc(C(F)(F)F)cc2)C1` (mixture of isomers), in assay [1], the IC50 was determined as 2200 nM. Same read-out and setting: with `CC(C)CC[C@H](c1ccc(Cl)cc1)N1CC[C@@H](CC(=O)O)C[C@H]1c1ccc(C(F)(F)F)cc1` the figure was 68 nM; with `O=C(O)CC1CCN(C(C#CCCCCO)c2ccc(C3(C(F)(F)F)N=N3)cc2)C(c2ccc(C(F)(F)F)cc2)C1` (racemic), 2000 nM; with `CC(C)/C=C\[C@H](c1ccc(Cl)cc1)N1CC[C@@H](CC(=O)O)C[C@H]1c1ccc(C(F)(F)F)cc1`, 30 nM. The same measure, in the same setting: the result for `CC(C)/C=C\[C@@H](c1ccc(Cl)cc1)N1CC[C@H](CC(=O)O)C[C@@H]1c1ccc(C(F)(F)F)cc1` reads 616 nM.

Consider `O=C(O)CC1CCN(C(C#CCCCCOC(=O)CCCC[C@@H]2SC[C@@H]3NC(=O)N[C@@H]32)c2ccc(C(F)(F)F)cc2)C(c2ccc(C(F)(F)F)cc2)C1` (mixture of isomers), for which the IC50 in assay [1] amounted to 1000 nM. For `COC(=O)CC1CCN(C(C#CCCCCNC(=O)CCCC[C@@H]2SC[C@@H]3NC(=O)N[C@@H]32)c2ccc(C3(C(F)(F)F)N=N3)cc2)C(c2ccc(C(F)(F)F)cc2)C1` (mixture of isomers), the result in assay [3] was Active. As to `CC(C)C#C[C@@H](c1ccc(C(F)(F)F)cc1)N1CC[C@H](CC(=O)O)C[C@@H]1c1ccc(C(F)(F)F)cc1`, the IC50 in assay [1] came to 350 nM. Turning to `CC(C)C#C[C@@H](c1ccc(Cl)cc1)N1CC[C@H](CC(=O)O)C[C@@H]1c1ccc(C(F)(F)F)cc1`, in assay [1], the IC50 worked out at 300 nM.

`COc1cc(C(C#CC(C)C)N2CCC(CC(=O)O)CC2c2ccc(C(F)(F)F)cc2)ccc1-n1cnc(C)c1` (racemic): the half-inhibitory concentration (IC50) in assay [1] was 1000 nM.

With `CC(C)C#C[C@H](c1ccc(C(F)(F)F)cc1)N1CC[C@@H](CC(=O)O)C[C@H]1c1ccc(C(F)(F)F)cc1`, the concentration for half-maximal inhibition (IC50) in assay [1] came out at 50 nM.
